Data taken from EPA's CvTdb concentration-time database.
Values joined by “and” are separate entries in the source; they are usually repeats but may differ in a detail not shown here. Identical values can stand only once.

Tests used:
rat [1] = experiment: concentration in blood after dosing; settings: dosed: isoflurane, 50000 ppm, dermal, duration: 4 hr, male, F344
rat [2] = experiment: concentration in blood after dosing; settings: dosed: isoflurane, 50000 ppm, dermal, duration: 4 hr, male, F344; remark: listed apart in the source
rat [3] = experiment: concentration in blood after dosing; settings: dosed: isoflurane, 50000 ppm, dermal, duration: 4 hr, male, F344; remark: listed apart in the source
rat [4] = experiment: concentration in blood after dosing; settings: dosed: isoflurane, 50000 ppm, dermal, duration: 4 hr, male, F344; remark: listed apart in the source
rat [5] = experiment: concentration in blood after dosing; settings: dosed: isoflurane, 50000 ppm, dermal, duration: 4 hr, male, F344; remark: listed apart in the source
rat [6] = experiment: concentration in blood after dosing; settings: dosed: isoflurane, 50000 ppm, dermal, duration: 4 hr, male, F344; remark: listed apart in the source
human = experiment: concentration in blood after dosing; negative times count back from the end of exposure; settings: dosed: N-methyl-2-pyrrolidone, inhalation, male
How it was run: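 Data points giving concentration or amount against time came from published in vivo toxicokinetic studies and from two structured collections. PubMed searching, classifier screening and manual review located the studies. Most points were digitised from plot screenshots using WebPlotDigitizer, the rest were copied from tables, and all keep their reported units.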

FC(F)OC(Cl)C(F)(F)F (stereo not given) [isoflurane]
concentration in blood
Settings | rat [1] | rat [2] | rat [3] | rat [4] | rat [5] | rat [6]
0.5 h | 1120 ng/mL | 19.6 ng/mL | 510 ng/mL | – | 614 ng/mL | 418 ng/mL
1 h | 2500 ng/mL | – | 699 ng/mL | – | 810 ng/mL and 1520 ng/mL | 1010 ng/mL
2 h | 3610 ng/mL | 1730 ng/mL | 1610 ng/mL | 1120 ng/mL | 1610 ng/mL and 1420 ng/mL | –
3 h | 3220 ng/mL | 2030 ng/mL | 1720 ng/mL | 1520 ng/mL | 1520 ng/mL | 1610 ng/mL
4 h | 2520 ng/mL | 824 ng/mL | 915 ng/mL | 1210 ng/mL | 706 ng/mL | 516 ng/mL

CN1CCCC1=O [N-methyl-2-pyrrolidone]
human
Settings | concentration in blood [ng/mL]
0 h, 10 mg/m^3, duration: 8 hr | 470
0.8235 h, 53 mg/m^3, duration: 8 hr | 2010
0.9269 h, 80 mg/m^3, duration: 6 hr 10min | 942
0.9412 h, 10 mg/m^3, duration: 8 hr | 503
0.9412 h, 24 mg/m^3, duration: 8 hr | 701
0.986 h, 10 mg/m^3, duration: 6 hr 10min | 194
0.986 h, 40 mg/m^3, duration: 6 hr 10min | 412
1.824 h, 24 mg/m^3, duration: 8 hr | 492
1.824 h, 53 mg/m^3, duration: 8 hr | 1300
1.882 h, 10 mg/m^3, duration: 8 hr | 244
1.932 h, 10 mg/m^3, duration: 6 hr 10min | 153
1.932 h, 80 mg/m^3, duration: 6 hr 10min | 723
2.109 h, 40 mg/m^3, duration: 6 hr 10min | 346
3.765 h, 10 mg/m^3, duration: 8 hr | 139
3.765 h, 24 mg/m^3, duration: 8 hr | 277
3.765 h, 53 mg/m^3, duration: 8 hr | 757
3.823 h, 40 mg/m^3, duration: 6 hr 10min | 253
3.823 h, 80 mg/m^3, duration: 6 hr 10min | 516
4.06 h, 10 mg/m^3, duration: 6 hr 10min | 146
7.882 h, 53 mg/m^3, duration: 8 hr | 305
7.941 h, 24 mg/m^3, duration: 8 hr | 189
8 h, 10 mg/m^3, duration: 8 hr | 123
18.01 h, 80 mg/m^3, duration: 6 hr 10min | 92.6
18.25 h, 40 mg/m^3, duration: 6 hr 10min | 18.6
18.6 h, 10 mg/m^3, duration: 6 hr 10min | 55.7
19.88 h, 53 mg/m^3, duration: 8 hr | 91.4
19.94 h, 10 mg/m^3, duration: 8 hr | 85.9
19.94 h, 24 mg/m^3, duration: 8 hr | 63.9
145 s, 80 mg/m^3, duration: 6 hr 10min | 1530

human, during exposure
Settings | concentration in blood [ng/mL]
-281 s, 40 mg/m^3, duration: 6 hr 10min | 645
-212 s, 24 mg/m^3, duration: 8 hr | 806
-212 s, 53 mg/m^3, duration: 8 hr | 2610
-68 s, 10 mg/m^3, duration: 6 hr 10min | 308
-4.118 h, 53 mg/m^3, duration: 8 hr | 1610
-4 h, 10 mg/m^3, duration: 8 hr | 342
-4 h, 24 mg/m^3, duration: 8 hr | 971
-3.211 h, 80 mg/m^3, duration: 6 hr 10min | 963
-3.034 h, 10 mg/m^3, duration: 6 hr 10min | 182
-3.034 h, 40 mg/m^3, duration: 6 hr 10min | 449
